ChEMBL document CHEMBL3297645, “Discovery of TD-4306, a long-acting β2-agonist for the treatment of asthma and COPD” (Bioorg Med Chem Lett, 2014)
The source made the active and inactive calls. The calls are words filed in the database; no cut-off is given here.

Legend:
[1] = molecular target: T1, Beta-2 adrenergic receptor (Homo sapiens, UniProt P07550); test: Displacement of [3H]dihydroalprenolol from human beta2 adrenergic receptor expressing cell membrane by competition binding assay
Homo sapiens [2] = species on record: Homo sapiens; test: Selectivity ratio of Ki for human beta1 adrenergic receptor to Ki for human beta2 adrenergic receptor
Procedure, shortened: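 Competition binding used [3H]dihydroalprenolol as tracer on plasma membranes from cells expressing recombinant human β1- or β2-adrenoceptors. Selectivity is the ratio β1 Ki/β2 Ki.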

[3] = molecular target: Beta-1 adrenergic receptor (Homo sapiens, UniProt P08588); test: Agonist activity at human beta1 adrenergic receptor expressed in cells by cAMP accumulation assay; type: functional, cell-based
[4] = molecular target: T1, Beta-2 adrenergic receptor; test: Agonist activity at human beta2 adrenergic receptor expressed in cells by cAMP accumulation assay; type: functional, cell-based
[5] = molecular target: Beta-3 adrenergic receptor (Homo sapiens, UniProt P13945); test: Agonist activity at human beta3 adrenergic receptor expressed in cells by cAMP accumulation assay; type: functional, cell-based
Procedure, shortened: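 cAMP accumulation read-out in a recombinant cell line heterologously expressing the human β3-adrenoceptor.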

[6] = molecular target: T1, Beta-2 adrenergic receptor; test: Agonist activity at human beta2 adrenergic receptor in human BEAS-2B cells by cAMP accumulation assay; type: functional, cell-based
Cavia porcellus [7] = test: Bronchoprotection activity against acetylcholine-induced guinea pig bronchoconstriction model at 1 to 100 ug/ml administered as nebulized dosing measured after 72 hrs; type: functional, organism-based
Procedure, shortened: (§1)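 Guinea pigs received the compound by nebulizer, and testing took place 72 h after treatment. Pulmonary resistance was measured by head-out plethysmograph in anesthetized, spontaneously breathing animals. Bronchoconstriction was induced by increasing intravenous acetylcholine doses. The ACh dose doubling baseline resistance (PD2) was calculated.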

Cavia porcellus [8] = test: Bronchoprotection activity against acetylcholine-induced guinea pig bronchoconstriction model administered as nebulized dosing measured after 72 hrs; type: functional, organism-based; procedure, shortened: as §1
Cavia porcellus [9] = test: Bronchoprotection activity against acetylcholine-induced guinea pig bronchoconstriction model at >= 30 ug/ml administered as nebulized dosing measured after 72 hrs; type: functional, organism-based; procedure, shortened: as §1
[10] = Clearance in rat; type: ADME, organism-based; conditions: in vivo
[11] = Oral bioavailability in rat; type: ADME, organism-based; conditions: in vivo
[12] = Clearance in dog; type: ADME, organism-based, Canis lupus familiaris; conditions: in vivo
[13] = Oral bioavailability in dog; type: ADME, organism-based, Canis lupus familiaris; conditions: in vivo
hERG (KCNH2) = hERG (KCNH2) (Homo sapiens, UniProt Q12809); test: Inhibition of human ERG at 40 nM
Homo sapiens [14] = species on record: Homo sapiens; test: Inhibition of muscarinic receptor (unknown origin) at 1 uM
[15] = molecular target: T2, Muscarinic acetylcholine receptor M2 (Homo sapiens, UniProt P08172); test: Inhibition of muscarinic acetylcholine receptor M2 (unknown origin)
T2 sequence (P08172 whole entry): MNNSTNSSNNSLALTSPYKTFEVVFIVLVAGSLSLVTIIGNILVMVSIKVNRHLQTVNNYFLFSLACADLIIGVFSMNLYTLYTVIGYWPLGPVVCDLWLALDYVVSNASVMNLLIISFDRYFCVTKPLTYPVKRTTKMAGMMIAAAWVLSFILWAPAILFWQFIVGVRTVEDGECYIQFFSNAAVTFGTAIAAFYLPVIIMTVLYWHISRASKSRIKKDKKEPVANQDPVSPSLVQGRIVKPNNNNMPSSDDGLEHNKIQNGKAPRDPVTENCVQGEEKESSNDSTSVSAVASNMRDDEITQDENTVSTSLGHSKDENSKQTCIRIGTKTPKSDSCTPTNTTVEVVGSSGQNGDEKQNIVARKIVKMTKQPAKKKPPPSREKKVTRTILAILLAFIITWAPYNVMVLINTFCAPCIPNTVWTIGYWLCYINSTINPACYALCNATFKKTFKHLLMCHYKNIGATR

[16] = Dissociation constant, pKa of the compound; type: physicochemical

Chain of Beta-3 adrenergic receptor (P13945 whole entry): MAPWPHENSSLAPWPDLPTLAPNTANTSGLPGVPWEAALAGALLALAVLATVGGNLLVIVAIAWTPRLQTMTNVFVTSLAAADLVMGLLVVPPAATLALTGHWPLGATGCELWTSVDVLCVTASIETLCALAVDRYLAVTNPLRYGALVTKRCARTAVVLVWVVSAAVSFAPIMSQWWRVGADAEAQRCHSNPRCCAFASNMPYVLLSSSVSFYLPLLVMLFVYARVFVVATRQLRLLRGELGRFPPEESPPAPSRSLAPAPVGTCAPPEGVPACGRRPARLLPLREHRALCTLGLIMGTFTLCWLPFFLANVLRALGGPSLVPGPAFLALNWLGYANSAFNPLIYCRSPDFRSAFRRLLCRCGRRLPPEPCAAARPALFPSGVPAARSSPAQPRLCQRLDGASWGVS
Chain of Beta-1 adrenergic receptor (P08588 whole entry): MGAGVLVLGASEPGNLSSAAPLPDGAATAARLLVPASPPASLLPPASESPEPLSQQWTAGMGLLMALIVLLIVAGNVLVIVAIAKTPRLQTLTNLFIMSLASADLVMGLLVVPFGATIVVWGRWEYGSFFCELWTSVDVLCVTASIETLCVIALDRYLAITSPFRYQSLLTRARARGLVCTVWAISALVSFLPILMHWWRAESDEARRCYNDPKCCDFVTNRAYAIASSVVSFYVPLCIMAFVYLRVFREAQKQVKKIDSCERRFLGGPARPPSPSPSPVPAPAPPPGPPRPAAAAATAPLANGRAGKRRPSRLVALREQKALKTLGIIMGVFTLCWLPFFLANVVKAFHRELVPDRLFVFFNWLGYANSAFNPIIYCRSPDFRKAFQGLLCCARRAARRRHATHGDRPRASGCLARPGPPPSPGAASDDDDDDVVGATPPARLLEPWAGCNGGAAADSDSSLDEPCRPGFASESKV
T1 sequence (P07550 whole entry): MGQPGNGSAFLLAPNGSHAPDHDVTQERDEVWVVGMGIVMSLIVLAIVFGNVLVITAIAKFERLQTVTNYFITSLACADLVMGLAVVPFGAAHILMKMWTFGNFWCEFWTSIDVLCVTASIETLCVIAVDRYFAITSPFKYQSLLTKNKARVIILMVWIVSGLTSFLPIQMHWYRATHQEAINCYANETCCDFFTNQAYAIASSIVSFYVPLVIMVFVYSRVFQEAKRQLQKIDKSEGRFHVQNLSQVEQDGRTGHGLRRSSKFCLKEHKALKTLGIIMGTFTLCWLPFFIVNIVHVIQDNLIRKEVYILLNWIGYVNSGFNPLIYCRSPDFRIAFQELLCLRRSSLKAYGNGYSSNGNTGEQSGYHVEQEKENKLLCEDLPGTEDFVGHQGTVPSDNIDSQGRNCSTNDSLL
Chain of hERG (KCNH2) (Q12809 whole entry): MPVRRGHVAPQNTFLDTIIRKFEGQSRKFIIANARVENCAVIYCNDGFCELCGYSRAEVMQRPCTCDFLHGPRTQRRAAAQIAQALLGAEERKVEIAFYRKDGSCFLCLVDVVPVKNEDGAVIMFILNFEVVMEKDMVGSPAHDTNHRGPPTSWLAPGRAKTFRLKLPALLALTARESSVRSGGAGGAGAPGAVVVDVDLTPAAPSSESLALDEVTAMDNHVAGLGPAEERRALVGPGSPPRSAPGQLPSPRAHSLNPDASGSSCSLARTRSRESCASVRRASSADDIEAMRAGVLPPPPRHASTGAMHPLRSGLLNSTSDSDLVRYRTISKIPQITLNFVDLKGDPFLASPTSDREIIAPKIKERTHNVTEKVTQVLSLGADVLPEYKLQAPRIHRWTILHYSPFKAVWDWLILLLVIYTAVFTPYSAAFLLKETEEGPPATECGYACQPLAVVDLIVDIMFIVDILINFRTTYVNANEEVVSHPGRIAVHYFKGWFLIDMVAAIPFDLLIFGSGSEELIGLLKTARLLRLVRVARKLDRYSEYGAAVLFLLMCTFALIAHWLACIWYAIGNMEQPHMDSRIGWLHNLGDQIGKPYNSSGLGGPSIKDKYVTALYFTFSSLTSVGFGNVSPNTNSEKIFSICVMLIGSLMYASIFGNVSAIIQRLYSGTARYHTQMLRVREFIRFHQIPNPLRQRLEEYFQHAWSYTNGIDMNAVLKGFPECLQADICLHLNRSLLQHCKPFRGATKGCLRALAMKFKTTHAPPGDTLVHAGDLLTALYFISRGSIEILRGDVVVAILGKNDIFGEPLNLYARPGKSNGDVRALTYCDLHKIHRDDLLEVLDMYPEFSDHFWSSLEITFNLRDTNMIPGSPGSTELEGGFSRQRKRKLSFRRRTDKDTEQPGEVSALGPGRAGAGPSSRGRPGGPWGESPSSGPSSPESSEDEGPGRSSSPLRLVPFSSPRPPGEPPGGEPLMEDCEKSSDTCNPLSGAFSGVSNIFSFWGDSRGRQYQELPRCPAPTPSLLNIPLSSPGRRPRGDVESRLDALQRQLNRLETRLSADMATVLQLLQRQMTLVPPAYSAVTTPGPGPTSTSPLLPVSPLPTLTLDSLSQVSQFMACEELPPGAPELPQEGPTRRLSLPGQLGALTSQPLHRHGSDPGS

SMILES | Ki [1] [nM] | Ratio Ki (Homo sapiens [2]) | EC50 [3] [nM] | EC50 [4] [nM] | EC50 [5] [nM] | EC50 [6] [nM] | clearance [10] [mL/min/kg] | bioavailability [11] [%] | clearance [12] [mL/min/kg] | bioavailability [13] [%] | inhibition (Homo sapiens [14]) | Ki [15] [nM] | pKa [16] | Activity (Cavia porcellus [7]) | Activity (Cavia porcellus [8]) | Activity (Cavia porcellus [9]) | inhibition at 0.04 µM (hERG (KCNH2)) [%]
CC(C)(N)COc1ccc(Nc2ccc(CCNC[C@H](O)c3ccc(O)c(NC=O)c3)cc2)cc1 | 25.1 | 94 | 6.31 | 0.251 | 39.8 | 3.16 |  |  |  |  |  |  |  |  |  |  | 
O=c1ccc2c([C@@H](O)CNCCc3ccc(Nc4ccc(OCCN5CCOCC5)cc4)cc3)ccc(O)c2[nH]1 | 20 | 41 | 12.6 | 0.316 | 50.1 | 3.16 |  |  |  |  |  |  |  |  |  |  | 
CC(C)(N)COc1ccc(Nc2ccc(CCNC[C@H](O)c3ccc(O)c4[nH]c(=O)ccc34)cc2)cc1 | 6.31 | 64 | 6.31 | 0.0794 | 63.1 | 1 | 6.67 | 1 | 40 | 5 | Active | 631 |  |  | Dose-dependent effect | Active | 7
NCCOCCOc1ccc(Nc2ccc(CCNC[C@H](O)c3ccc(O)c4[nH]c(=O)ccc34)cc2)cc1 | 6.31 | 95 | 7.94 | 0.158 | 39.8 | 0.631 |  |  |  |  |  |  |  |  |  |  | 
CC(C)(C)OC(=O)NCCOc1ccc(Nc2ccc(CCNC[C@H](O)c3ccc(O)c4[nH]c(=O)ccc34)cc2)cc1 | 20 | 26 | 12.6 | 0.501 | 12.6 | 2.51 |  |  |  |  |  |  |  |  |  |  | 
O=CNc1cc([C@@H](O)CNCCc2ccc(NC[C@H](O)c3ccccc3)cc2)ccc1O [MILVETEROL] |  | 2910 |  |  | 39.8 |  |  |  |  |  |  |  |  |  |  |  | 
CS(=O)(=O)N1CCN(CCOc2ccc(Nc3ccc(CCNC[C@H](O)c4ccc(O)c5[nH]c(=O)ccc45)cc3)cc2)CC1 | 31.6 | 30 | 7.94 | 0.631 | 31.6 | 6.31 |  |  |  |  |  |  |  |  |  |  | 
O=C(NCCOc1ccc(Nc2ccc(CCNC[C@H](O)c3ccc(O)c4[nH]c(=O)ccc34)cc2)cc1)c1ccccc1 | 10 | 13 | 2 | 0.501 | 12.6 | 1.58 |  |  |  |  |  |  |  |  |  |  | 
O=c1ccc2c([C@@H](O)CNCCc3ccc(Nc4ccc(OCCN5CCNCC5)cc4)cc3)ccc(O)c2[nH]1 | 10 | 116 | 10 | 0.126 | 39.8 | 1.58 |  |  |  |  |  |  | 9.1 |  |  |  | 
NCCCCOc1ccc(Nc2ccc(CCNC[C@H](O)c3ccc(O)c4[nH]c(=O)ccc34)cc2)cc1 | 5.01 | 85 | 7.94 | 0.126 | 39.8 | 0.631 |  |  |  |  |  |  |  |  |  |  | 

More lines, main results first:

Ki [1] [nM] | Ratio Ki (Homo sapiens [2]) | EC50 [3] [nM] | EC50 [4] [nM] | EC50 [5] [nM] | EC50 [6] [nM] | clearance [10] [mL/min/kg] | bioavailability [11] [%] | clearance [12] [mL/min/kg] | bioavailability [13] [%] | inhibition (Homo sapiens [14]) | Ki [15] [nM] | pKa [16] | SMILES | Activity (Cavia porcellus [7]) | Activity (Cavia porcellus [8]) | Activity (Cavia porcellus [9]) | inhibition at 0.04 µM (hERG (KCNH2)) [%]
1.58 | 146 | 3.98 | 0.0794 | 25.1 | 0.316 |  |  |  |  |  |  |  | COc1ccc(Nc2ccc(CCNC[C@H](O)c3ccc(O)c4[nH]c(=O)ccc34)cc2)cc1-c1cccc(CN)c1 | Active |  |  | 
3.16 | 20 | 2.51 | 0.126 | 6.31 | 0.794 |  |  |  |  |  |  |  | COc1ccc(Nc2ccc(CCNC[C@H](O)c3ccc(O)c4[nH]c(=O)ccc34)cc2)cc1-c1ccccc1CN |  |  |  | 
6.31 | 64 | 7.94 | 0.1 | 39.8 | 0.501 |  |  |  |  |  |  |  | NCCOc1ccc(Nc2ccc(CCNC[C@H](O)c3ccc(O)c4[nH]c(=O)ccc34)cc2)cc1 |  |  |  | 
1 | 140 | 1.58 | 0.0631 | 7.94 | 0.631 |  |  |  |  |  |  |  | CC(C)(N)COc1ccc(Nc2ccc(CCNC[C@H](O)c3ccc(O)c4[nH]c(=O)ccc34)cc2)cc1-c1ccccc1 |  |  |  | 
12.6 | 72 |  | 0.251 |  | 2 |  |  |  |  |  |  |  | CCOc1ccc(Nc2ccc(CCNC[C@H](O)c3ccc(O)c4[nH]c(=O)ccc34)cc2)cc1 |  | inactive |  | 
5.01 | 95 | 7.94 | 0.158 | 39.8 | 0.631 |  |  |  |  |  |  |  | NCCCOc1ccc(Nc2ccc(CCNC[C@H](O)c3ccc(O)c4[nH]c(=O)ccc34)cc2)cc1 |  |  |  | 
6.31 | 115 |  |  |  |  |  |  |  |  |  |  |  | COc1ccc(Nc2ccc(CCNC[C@H](O)c3ccc(O)c4[nH]c(=O)ccc34)cc2)cc1-c1ccccc1 | Active |  |  | 
1.26 | 101 | 2.51 | 0.1 | 10 | 0.501 |  |  |  |  |  |  |  | COc1ccc(Nc2ccc(CCNC[C@H](O)c3ccc(O)c4[nH]c(=O)ccc34)cc2)cc1-c1ccc(CN)cc1 | Active |  |  | 
